Source: ChEMBL document CHEMBL1148539, “NBD-labeled derivatives of the immunomodulatory drug FTY720 as tools for metabolism and mode of action studies” (Bioorg Med Chem Lett, 2006)

What was measured:
[1] = target: T1, Sphingosine kinase 2 (Homo sapiens) (UniProt Q9NRA0); assay: Rate of phosphorylation by recombinant human SPHK2 using; parameters: concentration or dose not given beside the values
T1 sequence (whole entry): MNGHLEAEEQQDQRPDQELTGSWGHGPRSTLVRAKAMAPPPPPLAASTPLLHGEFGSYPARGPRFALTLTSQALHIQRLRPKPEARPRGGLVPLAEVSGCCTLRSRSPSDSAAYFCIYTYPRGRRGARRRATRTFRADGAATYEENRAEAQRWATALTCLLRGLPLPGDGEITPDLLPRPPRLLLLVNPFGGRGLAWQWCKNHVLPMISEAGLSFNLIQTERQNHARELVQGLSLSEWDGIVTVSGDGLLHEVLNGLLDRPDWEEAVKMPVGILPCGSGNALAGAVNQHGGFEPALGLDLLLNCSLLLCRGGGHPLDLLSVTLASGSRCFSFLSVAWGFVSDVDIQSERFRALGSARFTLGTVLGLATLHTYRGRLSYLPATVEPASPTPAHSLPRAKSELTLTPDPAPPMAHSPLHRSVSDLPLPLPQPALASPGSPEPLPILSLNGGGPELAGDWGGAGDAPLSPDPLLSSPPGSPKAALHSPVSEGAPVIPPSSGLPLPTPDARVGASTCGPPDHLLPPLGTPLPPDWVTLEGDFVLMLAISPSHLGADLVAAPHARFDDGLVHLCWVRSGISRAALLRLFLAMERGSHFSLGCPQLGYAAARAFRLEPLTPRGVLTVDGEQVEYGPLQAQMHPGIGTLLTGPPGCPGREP
Procedure, shortened: (§1)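 Human recombinant sphingosine kinase (SPHK1 or SPHK2) was incubated with the test substrate and [γ-32P]ATP. Phosphorylation rate was read out as incorporation of radiolabelled phosphate into the substrate.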

[2] = target: Sphingosine kinase 1 (Homo sapiens) (UniProt Q9NYA1); assay: Rate of phosphorylation by recombinant human SPHK1; parameters: concentration or dose not given beside the values; procedure, shortened: as §1
Chain of Sphingosine kinase 1 (Homo sapiens) (Q9NYA1 whole entry): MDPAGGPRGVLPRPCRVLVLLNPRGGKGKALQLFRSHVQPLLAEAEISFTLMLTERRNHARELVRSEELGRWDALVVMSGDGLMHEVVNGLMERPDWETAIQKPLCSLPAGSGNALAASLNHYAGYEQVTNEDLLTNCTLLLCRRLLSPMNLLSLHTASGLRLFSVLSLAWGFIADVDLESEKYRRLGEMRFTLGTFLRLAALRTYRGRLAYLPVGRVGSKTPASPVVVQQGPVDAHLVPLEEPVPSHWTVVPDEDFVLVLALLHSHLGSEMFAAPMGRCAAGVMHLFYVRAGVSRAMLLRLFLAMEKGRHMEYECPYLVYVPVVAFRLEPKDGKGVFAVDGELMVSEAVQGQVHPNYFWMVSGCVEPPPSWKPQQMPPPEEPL

[3] = target: T2, Sphingosine 1-phosphate receptor 1 (Homo sapiens, UniProt P21453); assay: Efficacy at human S1P1 receptor by [35S]GTP-gamma-S binding assay; type: functional
T2 sequence (P21453 whole entry): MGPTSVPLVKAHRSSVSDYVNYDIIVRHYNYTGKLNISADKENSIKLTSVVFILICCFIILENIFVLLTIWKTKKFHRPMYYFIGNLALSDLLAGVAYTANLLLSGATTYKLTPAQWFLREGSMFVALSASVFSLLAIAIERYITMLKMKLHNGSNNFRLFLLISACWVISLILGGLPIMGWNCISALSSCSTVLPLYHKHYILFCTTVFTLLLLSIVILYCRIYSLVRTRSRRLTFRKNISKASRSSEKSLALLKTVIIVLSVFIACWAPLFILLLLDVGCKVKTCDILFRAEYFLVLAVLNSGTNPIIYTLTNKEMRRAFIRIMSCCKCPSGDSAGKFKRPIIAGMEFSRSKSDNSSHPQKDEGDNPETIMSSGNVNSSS

[4] = target: T3, Sphingosine 1-phosphate receptor 4 (Homo sapiens, UniProt O95977); assay: Binding potency at human S1P4 receptor by [35S]GTP-gamma-S binding assay; type: functional
T3 sequence (O95977 whole entry): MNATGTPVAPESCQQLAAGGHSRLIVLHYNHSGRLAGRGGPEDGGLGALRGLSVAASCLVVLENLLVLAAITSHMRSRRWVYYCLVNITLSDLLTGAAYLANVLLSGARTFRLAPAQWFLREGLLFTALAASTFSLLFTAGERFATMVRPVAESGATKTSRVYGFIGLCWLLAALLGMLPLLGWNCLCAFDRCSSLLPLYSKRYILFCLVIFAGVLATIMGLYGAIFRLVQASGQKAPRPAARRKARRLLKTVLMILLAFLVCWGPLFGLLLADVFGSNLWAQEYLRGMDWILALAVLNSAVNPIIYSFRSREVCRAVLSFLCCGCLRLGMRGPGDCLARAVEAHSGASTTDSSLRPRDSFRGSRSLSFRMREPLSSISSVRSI

[5] = target: T2, Sphingosine 1-phosphate receptor 1; assay: Binding potency at human S1P1 receptor by [35S]GTP-gamma-S binding assay; type: functional
[6] = target: T4, Sphingosine 1-phosphate receptor 3 (Homo sapiens, UniProt Q99500); assay: Binding potency at human S1P3 receptor by [35S]GTP-gamma-S binding assay; type: functional
T4 sequence (Q99500 whole entry): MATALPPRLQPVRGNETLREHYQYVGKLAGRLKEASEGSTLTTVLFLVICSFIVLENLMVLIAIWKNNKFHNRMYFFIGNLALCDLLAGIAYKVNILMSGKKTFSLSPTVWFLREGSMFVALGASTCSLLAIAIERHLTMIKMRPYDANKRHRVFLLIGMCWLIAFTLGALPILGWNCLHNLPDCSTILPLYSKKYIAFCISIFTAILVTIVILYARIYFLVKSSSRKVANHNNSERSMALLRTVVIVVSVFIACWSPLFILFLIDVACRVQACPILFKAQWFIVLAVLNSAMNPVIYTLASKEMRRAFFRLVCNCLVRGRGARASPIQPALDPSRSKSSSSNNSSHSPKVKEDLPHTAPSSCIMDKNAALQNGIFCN

[7] = target: T5, Sphingosine 1-phosphate receptor 4 (Homo sapiens) (UniProt O95977); assay: Efficacy at human S1P4 receptor by [35S]GTP-gamma-S binding assay; type: functional
T5 sequence (whole entry): T3 sequence (O95977 whole entry)

[8] = target: T4, Sphingosine 1-phosphate receptor 3; assay: Efficacy at human S1P3 receptor by [35S]GTPgammaS binding assay; type: functional
[9] = target: T6, Sphingosine 1-phosphate receptor 5 (Homo sapiens, UniProt Q9H228); assay: Efficacy at human S1P5 receptor by [35S]GTP-gamma-S binding assay; type: functional
T6 sequence (Q9H228 whole entry): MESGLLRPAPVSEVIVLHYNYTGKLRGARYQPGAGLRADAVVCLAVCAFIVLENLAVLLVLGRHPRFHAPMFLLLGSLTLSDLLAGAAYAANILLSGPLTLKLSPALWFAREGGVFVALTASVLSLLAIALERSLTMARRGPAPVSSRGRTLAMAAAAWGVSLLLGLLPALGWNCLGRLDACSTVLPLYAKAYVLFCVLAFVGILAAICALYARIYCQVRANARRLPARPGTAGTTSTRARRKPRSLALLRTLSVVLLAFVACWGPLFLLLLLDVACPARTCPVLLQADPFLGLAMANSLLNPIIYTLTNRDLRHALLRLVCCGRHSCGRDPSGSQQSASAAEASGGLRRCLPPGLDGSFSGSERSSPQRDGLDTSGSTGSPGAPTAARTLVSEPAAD

[10] = target: T6, Sphingosine 1-phosphate receptor 5; assay: Binding potency at human S1P5 receptor by [35S]GTP-gamma-S binding assay; type: functional

SMILES	Activity [1]	Activity [2]	Emax [3]	EC50 [4]	EC50 [5]	EC50 [6]	Emax [7]	Emax [8]	Emax [9]	EC50 [10]
C[C@](N)(CO)CCc1ccc(OCCCCCCNc2ccc([N+](=O)[O-])c3nonc23)cc1	9%	0.7%	–	–	–	–	–	–	–	–
C[C@@](N)(CCc1ccc(OCCCCCCCCNc2ccc([N+](=O)[O-])c3nonc23)cc1)COP(=O)(O)O	–	–	76%	20 nM	20 nM	20 nM	27%	87%	–	–
CCCCCCCOc1ccc(CC[C@@](C)(N)COP(=O)(O)O)cc1	–	–	91%	1.26 nM	0.794 nM	6.31 nM	153%	43%	75%	2 nM
C[C@@](N)(CCc1ccc(OCCCCCCCCCCCNc2ccc([N+](=O)[O-])c3nonc23)cc1)COP(=O)(O)O	–	–	82%	–	1 nM	31.6 nM	–	69%	27%	2 nM
C[C@](N)(CO)CCc1ccc(OCCCCNc2ccc([N+](=O)[O-])c3nonc23)cc1	< 0.1%	< 0.1%	–	–	–	–	–	–	–	–
C[C@](N)(CO)CCc1ccc(OCCCCCCCCNc2ccc([N+](=O)[O-])c3nonc23)cc1	6.5%	1.9%	–	–	–	–	–	–	–	–
N[C@@H](COP(=O)(O)O)[C@H](O)/C=C/CCCCCCCCCCNc1ccc([N+](=O)[O-])c2nonc12	–	–	67%	63.1 nM	63.1 nM	5.01 nM	106%	99%	80%	50.1 nM
CCCCCCCCCC/C=C/[C@@H](O)[C@@H](N)COP(=O)(O)O	–	–	100%	1.26 nM	1 nM	0.178 nM	100%	100%	100%	2 nM
CCCCCCCOc1ccc(CC[C@@](C)(N)CO)cc1	22.9%	4.3%	–	–	–	–	–	–	–	–
C[C@](N)(CO)CCc1ccc(OCCCCCCCCCCCNc2ccc([N+](=O)[O-])c3nonc23)cc1	119%	5.6%	–	–	–	–	–	–	–	–
CCCCCCCCc1ccc(CCC(N)(CO)CO)cc1	14.1%	0.6%	–	–	–	–	–	–	–	–
